Source: ChEMBL document CHEMBL5325493, “Discovery of AD258 as a Sigma Receptor Ligand with Potent Antiallodynic Activity” (J Med Chem, 2023)
Active and inactive are the calls of the source. The rule behind the calls is not given here.

Legend:
[1] = molecular target: Sigma intracellular receptor 2 (Homo sapiens, UniProt Q5BJF2); test: Binding affinity to S2R (unknown origin)
[2] = molecular target: Sigma non-opioid intracellular receptor 1 (Homo sapiens, UniProt Q99720); test: Binding affinity to S1R (unknown origin)
Sigma non-opioid intracellular receptor 1 (Homo sapiens, UniProt Q99720), sequence (Q99720 whole entry): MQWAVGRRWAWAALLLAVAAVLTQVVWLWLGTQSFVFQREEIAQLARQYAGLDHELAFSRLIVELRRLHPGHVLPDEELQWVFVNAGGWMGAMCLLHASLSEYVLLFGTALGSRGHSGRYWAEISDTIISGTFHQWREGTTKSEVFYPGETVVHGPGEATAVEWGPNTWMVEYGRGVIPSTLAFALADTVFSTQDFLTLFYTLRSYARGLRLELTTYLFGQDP
Method in brief: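 Rat liver homogenates from male Sprague Dawley rats in 50 mM Tris pH 8. […] Incubated 120 min at 37 °C, then filtration and scintillation counting. Ki is the mean ± SD of at least two experiments in duplicate.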

[3] = system: Mus musculus; test: Anti-allodynic activity against capsaicin-induced wild type CD1 mouse allodynia model assessed as reversal of capsaicin induced hypersensitivity by measuring latency value at 5 mg/kg, sc preincubated for 30 mins followed by capsaicin addition (reference value: 13.51 +/- 1.93 sec); assay type: functional, organism-based
[4] = Cytotoxicity against HCE cells assessed as reduction in cell viability at 100 uM […] by MTT assay; assay type: toxicity, cell-based; details: human
[5] = system: Mus musculus; test: Anti-allodynic activity against capsaicin-induced wild type CD1 mouse allodynia model assessed as reversal of capsaicin induced hypersensitivity by measuring latency value at 10 mg/kg, sc preincubated for 5 with […] followed by compound addition for 30 mins prior to capsaicin stimulation; assay type: functional, organism-based
[6] = system: Mus musculus; test: Anti-allodynic activity against capsaicin-induced d sc dosed wild type CD1 mouse allodynia model assessed as reversal of capsaicin induced hypersensitivity by measuring latency value preincubated for 30 mins followed by capsaicin addition (reference value: 13.51 +/- 1.93 sec); assay type: functional; details: dose 10-40 mg/kg
[7] = system: Mus musculus; test: Anti-allodynic activity against capsaicin-induced wild type CD1 mouse allodynia model assessed as reversal of capsaicin induced hypersensitivity by measuring latency value at 20 mg/kg, sc preincubated for 5 with […] followed by compound addition for 30 mins prior to capsaicin stimulation; assay type: functional, organism-based
[8] = Cytotoxicity against HCE cells assessed as reduction in cell viability at above 20 uM incubated for 1 hr by MTT assay; assay type: toxicity, cell-based; details: human
Method in brief: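 HCE cells in MEM with 10% FBS, grown to 80–90% confluence. Exposed to compounds in free medium for 20 h. MTT (5 mg/mL in PBS, 1:5 of medium volume) then added for 1 h; formazan dissolved in DMSO and read at 540 nm. Viability expressed as % of untreated cells; three independent experiments.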

[9] = Cytotoxicity against HCE cells at 50 to 100 uM […] by LDH assay; assay type: toxicity, cell-based; details: human, 1.25 h, dose 50-100 µM
[10] = system: Mus musculus; test: Anti-allodynic activity against capsaicin-induced wild type CD1 mouse allodynia model assessed as reversal of capsaicin induced hypersensitivity by measuring latency value at 40 mg/kg, sc preincubated for 5 with […] followed by compound addition for 30 mins prior to capsaicin stimulation; assay type: functional, organism-based
Method in brief: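 Female CD1 mice, 25–30 g, acclimated at least 1 week. Mechanical allodynia induced by intraplantar capsaicin; read-out is response latency to mechanical stimulation of the paw. Compound given s.c.; the S1R agonist PRE-084 (32 mg/kg, s.c.) was co-administered to test reversal. Values are mean ± SEM from 6–9 animals per group.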

[11] = molecular target: Sigma non-opioid intracellular receptor 1 (Rattus norvegicus) (UniProt Q9R0C9); test: Selectivity ratio of Ki for binding affinity to rat liver homogenate S1R incubated for 2 hrs in absence of phenytoin to Ki for binding affinity to rat liver homogenate S1R incubated for 2 hrs in presence of phenytoin; assay type: tissue-based
Sigma non-opioid intracellular receptor 1 (Rattus norvegicus), sequence (Q9R0C9 whole entry): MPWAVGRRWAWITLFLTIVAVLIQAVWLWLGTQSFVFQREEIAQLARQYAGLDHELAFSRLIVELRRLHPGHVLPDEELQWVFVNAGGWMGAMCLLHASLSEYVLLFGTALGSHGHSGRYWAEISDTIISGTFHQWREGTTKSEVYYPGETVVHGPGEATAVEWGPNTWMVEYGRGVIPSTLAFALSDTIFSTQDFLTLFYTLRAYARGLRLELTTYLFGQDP

[12] = Toxicity in wild type CD1 mouse assessed as effect on motor coordination at 60 mg/kg, sc measured upto 240 mins by rotarod test; assay type: organism-based; details: in vivo, 4 h
Method in brief: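 Female CD1 mice, 25–30 g. Latency to fall from the rotarod was recorded immediately before and several times after s.c. dosing, over 4 h; vehicle was DMSO 5% in saline. Mean ± SEM from 6–7 animals; 2-way repeated measures ANOVA followed by Student–Newman–Keuls test against time 0.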

[13] = molecular target: Mu-type opioid receptor (Homo sapiens) (UniProt P35372); test: Inhibition of MOR (unknown origin) at 1 uM relative to control
Mu-type opioid receptor (Homo sapiens), sequence (P35372 whole entry): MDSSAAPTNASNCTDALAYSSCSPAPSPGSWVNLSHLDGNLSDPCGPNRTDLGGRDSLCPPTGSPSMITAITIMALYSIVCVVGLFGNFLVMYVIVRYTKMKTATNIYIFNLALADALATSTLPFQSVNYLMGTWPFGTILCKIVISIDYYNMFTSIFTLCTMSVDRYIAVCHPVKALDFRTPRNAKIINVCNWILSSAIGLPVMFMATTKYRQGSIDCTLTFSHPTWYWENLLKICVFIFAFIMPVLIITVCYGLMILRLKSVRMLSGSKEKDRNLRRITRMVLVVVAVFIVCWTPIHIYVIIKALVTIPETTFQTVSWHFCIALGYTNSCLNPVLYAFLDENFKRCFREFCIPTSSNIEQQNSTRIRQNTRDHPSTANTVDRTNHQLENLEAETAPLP

[14] = system: Mus musculus; test: Anti-allodynic activity against capsaicin-induced wild type CD1 mouse allodynia model assessed as reversal of capsaicin induced hypersensitivity by measuring latency value at 1.25 mg/kg, sc preincubated for 5 with […] followed by compound addition for 30 mins prior to capsaicin stimulation; assay type: functional, organism-based
[15] = system: Mus musculus; test: Anti-allodynic activity against capsaicin-induced wild type CD1 mouse allodynia model assessed as reversal of capsaicin induced hypersensitivity by measuring latency value at 0.6 to 1.25 mg/kg, sc preincubated for 30 mins followed by capsaicin addition (reference value: 13.51 +/- 1.93 sec); assay type: functional, organism-based; details: dose 0.6-1.25 mg/kg
[16] = molecular target: Cannabinoid receptor 1 (Homo sapiens) (UniProt P21554); test: Inhibition of CB1 (unknown origin) at 1 uM relative to control
Cannabinoid receptor 1 (Homo sapiens), sequence (P21554 whole entry): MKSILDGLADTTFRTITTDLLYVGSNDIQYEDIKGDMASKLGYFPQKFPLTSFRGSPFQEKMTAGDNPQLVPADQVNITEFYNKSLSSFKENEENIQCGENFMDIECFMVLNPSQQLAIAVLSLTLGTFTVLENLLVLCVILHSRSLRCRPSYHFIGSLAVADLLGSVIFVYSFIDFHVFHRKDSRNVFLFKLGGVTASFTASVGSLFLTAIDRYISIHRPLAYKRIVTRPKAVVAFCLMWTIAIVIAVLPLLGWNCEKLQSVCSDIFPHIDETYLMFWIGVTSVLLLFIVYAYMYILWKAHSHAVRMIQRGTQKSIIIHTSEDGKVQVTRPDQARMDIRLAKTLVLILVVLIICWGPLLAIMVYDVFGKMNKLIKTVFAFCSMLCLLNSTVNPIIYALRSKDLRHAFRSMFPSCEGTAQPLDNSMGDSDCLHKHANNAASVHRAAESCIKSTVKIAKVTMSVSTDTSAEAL
Method in brief: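 Membranes from rat Chem-1 cells expressing human recombinant CB1, 5 µg per sample, in modified HEPES pH 7.4. […] Nonspecific binding with 10 µM CP 55,940. Compound tested at 1 µM; filtration and counting of specifically bound radioligand.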

[17] = molecular target: Delta-type opioid receptor (Homo sapiens) (UniProt P41143); test: Inhibition of DOR (unknown origin) at 1 uM relative to control
Delta-type opioid receptor (Homo sapiens), sequence (P41143 whole entry): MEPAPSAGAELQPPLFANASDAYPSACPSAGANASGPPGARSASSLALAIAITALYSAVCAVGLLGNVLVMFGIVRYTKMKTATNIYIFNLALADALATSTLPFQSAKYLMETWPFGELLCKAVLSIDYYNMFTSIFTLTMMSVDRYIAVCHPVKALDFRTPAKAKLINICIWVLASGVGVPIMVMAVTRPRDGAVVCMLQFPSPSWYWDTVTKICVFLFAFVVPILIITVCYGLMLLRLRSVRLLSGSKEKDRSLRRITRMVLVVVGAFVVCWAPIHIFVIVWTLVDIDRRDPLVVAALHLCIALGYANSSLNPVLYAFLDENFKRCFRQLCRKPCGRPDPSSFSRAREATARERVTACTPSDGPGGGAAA

[18] = Toxicity in wild type CD1 mouse assessed as effect on motor coordination at 1.25 mg/kg, sc measured upto 240 mins by rotarod test; assay type: organism-based; details: in vivo, time < 240 hrs
Method in brief: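 Female CD1 mice on rotarod; latency to fall recorded immediately before and at several times over 4 h after s.c. dosing. Vehicle was 5% DMSO in saline; pregabalin 60 mg/kg s.c. served as the motor-deficit control. Mean ± SEM from 6–7 animals, analysed by 2-way repeated-measures ANOVA with Student–Newman–Keuls test.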

[19] = molecular target: Cannabinoid receptor 2 (Homo sapiens) (UniProt P34972); test: Inhibition of CB2 (unknown origin) at 1 uM relative to control
Cannabinoid receptor 2 (Homo sapiens), sequence (P34972 whole entry): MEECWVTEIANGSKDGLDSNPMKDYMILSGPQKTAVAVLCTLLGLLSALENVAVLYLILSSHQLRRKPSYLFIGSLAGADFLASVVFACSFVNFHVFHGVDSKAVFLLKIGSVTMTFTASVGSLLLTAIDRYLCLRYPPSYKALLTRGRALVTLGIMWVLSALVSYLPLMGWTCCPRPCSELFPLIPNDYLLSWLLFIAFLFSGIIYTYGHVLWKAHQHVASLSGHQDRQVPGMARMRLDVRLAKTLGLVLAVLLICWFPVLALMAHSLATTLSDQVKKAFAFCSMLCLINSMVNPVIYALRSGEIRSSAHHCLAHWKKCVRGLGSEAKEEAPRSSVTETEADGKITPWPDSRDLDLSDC
Method in brief: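 Membranes from CHO-K1 cells expressing human CB2, 30 µg per sample, in modified HEPES pH 7.0. […] Nonspecific binding with 10 µM R(+)-WIN-55,212-2. Compound tested at 1 µM; bound radioligand counted after filtration.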

[20] = molecular target: Kappa-type opioid receptor (Homo sapiens) (UniProt P41145); test: Inhibition of KOR (unknown origin) at 1 uM relative to control
Kappa-type opioid receptor (Homo sapiens), sequence (P41145 whole entry): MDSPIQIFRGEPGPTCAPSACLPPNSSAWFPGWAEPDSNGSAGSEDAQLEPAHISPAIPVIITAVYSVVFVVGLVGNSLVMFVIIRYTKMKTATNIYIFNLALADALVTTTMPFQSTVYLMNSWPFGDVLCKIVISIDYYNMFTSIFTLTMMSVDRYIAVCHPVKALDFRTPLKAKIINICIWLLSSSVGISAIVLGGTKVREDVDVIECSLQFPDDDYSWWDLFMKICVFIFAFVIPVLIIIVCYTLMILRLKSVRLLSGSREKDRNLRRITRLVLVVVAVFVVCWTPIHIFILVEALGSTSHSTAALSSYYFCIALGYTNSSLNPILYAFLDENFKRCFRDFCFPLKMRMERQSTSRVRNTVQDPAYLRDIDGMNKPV
Method in brief: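 Nonspecific binding defined with 10 µM naloxone. Filtration through PEI-presoaked filters, then scintillation counting.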

[21] = molecular target: Sigma non-opioid intracellular receptor 1 (Rattus norvegicus, UniProt Q9R0C9); test: Displacement of [3H]-(+)-pentazocine from rat liver homogenate S1R incubated for 120 mins by liquid scintillation counting method; assay type: tissue-based
Sigma non-opioid intracellular receptor 1 (Rattus norvegicus, UniProt Q9R0C9), sequence (Q9R0C9 whole entry): as the sequence (Q9R0C9 whole entry) above

Sigma intracellular receptor 2, sequence (Q5BJF2 whole entry): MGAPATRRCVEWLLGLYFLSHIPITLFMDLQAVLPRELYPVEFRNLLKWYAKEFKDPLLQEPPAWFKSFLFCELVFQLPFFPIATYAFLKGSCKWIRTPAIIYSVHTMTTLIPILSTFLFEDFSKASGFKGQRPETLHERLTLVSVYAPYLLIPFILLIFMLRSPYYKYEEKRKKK

SMILES: COC1Cc2ccccc2C2(CCC(N(C)CC3CCCCC3)CC2)O1 (stereo not given)
- Ki [1]: 12 nM
- Ki [2]: 1.9 nM

SMILES: c1ccc(CN2CCC3(CCc4ccccc4S3)CC2)cc1
- Ki [1]: 6.4 nM
- Ki [2]: 9.2 nM

SMILES: O=[N+]([O-])c1ccc(N2CCC3(CCN(CCc4ccccc4)C3)C2)cc1 (stereo not given)
- Activity [3]: Active
- Activity [4]: 50%
- Activity [5]: inactive
- Activity [6]: Dose-Dependent Effect
- Activity ([6]; 0.5 h, at 10 to 40 mg/kg): 100%

SMILES: c1ccc(CCN2CCC3(CCN(c4ccccc4)C3)C2)cc1 (stereo not given)
- Activity [7]: inactive
- Activity [4]: Toxic
- Activity [6]: Dose-Dependent Effect
- Activity [8]: Toxic
- Activity [9]: Toxic

SMILES: O=C(Cc1ccc(Cl)c(Cl)c1)N1CCC2(CCN(CCc3ccccc3)C2)C1 (stereo not given)
- Activity [10]: inactive
- Activity [6]: Dose-Dependent Effect
- Activity ([6]; 0.5 h, at 10 to 40 mg/kg): 100%

SMILES: C=CCN1CC[C@@]2(C)C[C@@H]1Cc1ccc(O)cc12
- Ratio Ki [11]: 5.8

SMILES: c1ccc(CN2CCC3(CC2)OCC(c2ccccc2)CO3)cc1
- Ki [1]: 813 nM
- Ki [2]: 0.013 nM

SMILES: CC(C)C[C@H](CN)CC(=O)O [PREGABALIN]
- Activity [12]: Toxic

SMILES: N#Cc1ccc(N2CCC3(CCN(CCc4ccccc4)C3)C2)cc1 (stereo not given)
- inhibition [13]: < 50%
- Activity [14]: inactive
- Activity [15]: Active
- inhibition [16]: < 50%
- inhibition [17]: < 50%
- Activity [18]: Non-Toxic
- inhibition [19]: < 50%
- Activity [6]: Dose-Dependent Effect
- Activity ([6]; 0.5 h, at 10 to 40 mg/kg): 100%
- inhibition [20]: < 50%
- Activity [9]: Toxic

SMILES: Cl.O=C(OCCN1CCOCC1)C1(c2ccccc2)CCCCC1
- Activity [8]: Toxic

SMILES: c1ccc(CCN2CCC3(CCN(CCc4ccccc4)C3)C2)cc1
- Activity [7]: inactive
- Activity [4]: Toxic
- Activity [6]: Dose-Dependent Effect
- Activity [8]: Toxic
- Activity [9]: Toxic

SMILES: c1ccc2c(c1)Nc1ccccc1S2 [PHENOTHIAZINE]
- Ki [21]: 4.3 nM

SMILES: CN1CCN(CCc2ccc(Cl)c(Cl)c2)CC1
- Activity [10]: inactive
